From ChEMBL document CHEMBL1144710, “epigenetic multiple ligands: mixed histone/protein methyltransferase, acetyltransferase, and class III deacetylase (sirtuin) inhibitors” (J Med Chem, 2008)
Activity calls are given as the source filed them. The rule behind the calls is not given here.

Experiments:
[1] = test system: U-937; experiment: Induction of granulocytic differentiation in human U937 cells assessed as CD11c expression at 5 uM after 30 hrs; type: functional
In short: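 U937 cells treated for 30 h, then stained with PE-conjugated CD11c (PE mouse IgG1 as control) for 30 min at 4 °C in the dark and resuspended in PBS with PI (0.25 µg/mL). Read-out is percent CD11c-positive/PI-negative cells, with dead PI-positive cells excluded. Coloured compounds limited the top dose to 5 µM or lower.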

[2] = target: T1, NAD-dependent protein deacetylase sirtuin-2 (Homo sapiens) (UniProt Q8IXJ6); experiment: Inhibition of human SIRT2 at 25 uM
T1 sequence (whole entry): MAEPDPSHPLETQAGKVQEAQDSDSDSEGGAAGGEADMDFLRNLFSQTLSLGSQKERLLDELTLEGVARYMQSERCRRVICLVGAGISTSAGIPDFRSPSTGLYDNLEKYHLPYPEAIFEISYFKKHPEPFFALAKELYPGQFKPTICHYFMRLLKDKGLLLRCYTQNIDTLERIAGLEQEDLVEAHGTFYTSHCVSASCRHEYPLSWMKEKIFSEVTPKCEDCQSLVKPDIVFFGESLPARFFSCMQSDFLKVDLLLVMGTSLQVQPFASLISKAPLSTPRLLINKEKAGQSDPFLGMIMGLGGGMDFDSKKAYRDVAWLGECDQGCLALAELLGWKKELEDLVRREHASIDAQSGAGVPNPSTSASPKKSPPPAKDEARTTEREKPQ
In short: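 Fluorescent two-stage assay. SIRT1 (1 U/well) or SIRT2 (5 U/well) with Fluor de Lys-SIRT1/2 substrate, NAD+ and compound at 25 µM, 37 °C for 2 h. Developer II containing nicotinamide then stopped the reaction and generated signal, read at ex 360/em 460 nm.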

[3] = target: T2, Histone-lysine N-methyltransferase SETD7 (Homo sapiens) (UniProt Q8WTS6); experiment: Inhibition of human recombinant SET7 assessed as histone H3 protein methylation at 100 uM
T2 sequence (whole entry): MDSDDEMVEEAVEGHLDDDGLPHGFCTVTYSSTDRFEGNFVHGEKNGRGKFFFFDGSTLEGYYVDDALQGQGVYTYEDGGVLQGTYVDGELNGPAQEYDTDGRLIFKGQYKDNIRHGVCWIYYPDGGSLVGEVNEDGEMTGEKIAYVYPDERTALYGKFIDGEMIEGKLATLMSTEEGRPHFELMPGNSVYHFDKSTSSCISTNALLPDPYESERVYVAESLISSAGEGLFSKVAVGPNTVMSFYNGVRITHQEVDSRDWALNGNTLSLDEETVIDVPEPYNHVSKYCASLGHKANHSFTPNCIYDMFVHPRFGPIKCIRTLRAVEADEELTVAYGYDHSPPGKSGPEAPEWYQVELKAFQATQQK
In short: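 Recombinant enzymes (0.2 µg) with substrate (0.5 µg: Npl3p for PRMT1, PABP1 for CARM1, histone H3 for SET7), 0.5 µM [3H]AdoMet and 100 µM compound in PBS pH 7.4 with 3.3% v/v DMSO, 90 min at 30 °C. Products separated by 10% SDS-PAGE, transferred to PVDF, detected by fluorography on film overnight.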

[4] = target: Protein arginine N-methyltransferase 1 (Homo sapiens) (UniProt Q99873); experiment: Inhibition of human recombinant PRMT1 assessed as histone H4 methylation at 50 uM
Sequence of Protein arginine N-methyltransferase 1 (Homo sapiens) (Q99873 whole entry, looked up): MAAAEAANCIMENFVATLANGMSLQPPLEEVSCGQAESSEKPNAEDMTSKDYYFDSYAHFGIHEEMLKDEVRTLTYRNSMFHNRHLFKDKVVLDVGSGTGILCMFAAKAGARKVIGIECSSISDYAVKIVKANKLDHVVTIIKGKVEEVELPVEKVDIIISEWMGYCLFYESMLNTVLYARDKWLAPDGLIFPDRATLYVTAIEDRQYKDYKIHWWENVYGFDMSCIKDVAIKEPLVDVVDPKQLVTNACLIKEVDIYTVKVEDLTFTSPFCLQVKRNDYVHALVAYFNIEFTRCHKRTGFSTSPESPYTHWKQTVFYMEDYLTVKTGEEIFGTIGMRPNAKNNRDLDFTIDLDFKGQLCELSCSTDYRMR

## O=C1/C(=C/c2cc(Br)c(O)c(Br)c2)COC/C1=C\c1cc(Br)c(O)c(Br)c1
[1]
  Activity: 96.1%
[2]
  inhibition: 67%
[3]
  Activity: Active
[4]
  inhibition: 91%
